Legend:
Type in all cases: functional
[1] = test system: Rattus norvegicus; assay: Percent change in volume of foot edema of test compound to that of positive control was determined at a dose of 31.6 mg/kg in rat; -26/-81
[2] = test system: Rattus norvegicus; assay: Percent change in volume of foot edema of test compound to that of positive control was determined at a dose of 31.6 mg/kg in rat
[3] = test system: Rattus norvegicus; assay: Percent change in volume of foot edema of test compound to that of positive control was determined at a dose of 10 mg/kg in rat
[4] = organism: Cavia porcellus; assay: Dose that protects 50% of guinea pig from collapse was determined in guinea pig anaphylaxis assay; conditions: read-out: PD50
How it was run: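 Guinea pigs dosed by gavage (10 mL/kg) with compound in 0.5% Tween 80/water; reference theophylline 100 mg/kg po. At 1–24 h, exposed in chamber to aerosolized 1% (w/v) egg albumin at 10 L air/min for up to 5 min; protected if no collapse within 5 min. PD50 by Litchfield and Wilcoxon.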

[5] = test system: Rattus norvegicus; assay: Percent change in volume of foot edema of test compound to that of positive control was determined at a dose of 10 mg/kg in rat; -67/-72
[6] = test system: Rattus norvegicus; assay: Percent change in volume of foot edema of test compound to that of positive control was determined at a dose of 3.16 mg/kg in rat; -52/-79
[7] = test system: Rattus norvegicus; assay: Percent change in volume of foot edema of test compound to that of positive control was determined at a dose of 31.6 mg/kg in rat; -90/-79
[8] = test system: Rattus norvegicus; assay: Percent change in volume of foot edema of test compound to that of positive control was determined at a dose of 10 mg/kg in rat; -70/-88
[9] = test system: Rattus norvegicus; assay: Oral Antiallergic activity in the passive foot anaphylaxis (PFA) assay of various amines at the dose of 3.16 mg/kg; -42/-78
[10] = test system: Rattus norvegicus; assay: Percent change in volume of foot edema of test compound to that of positive control was determined at a dose of 31.6 mg/kg in rat; -91/-83
[11] = test system: Rattus norvegicus; assay: Percent change in volume of foot edema of test compound to that of positive control was determined at a dose of 10 mg/kg in rat; -72/-83
[12] = test system: Rattus norvegicus; assay: Percent change in volume of foot edema of test compound to that of positive control was determined at a dose of 3.16 mg/kg in rat; -32/-93
[13] = test system: Rattus norvegicus; assay: Percent change in volume of foot edema of test compound to that of positive control was determined at a dose of 31.6 mg/kg in rat; -88/-83
[14] = test system: Rattus norvegicus; assay: Percent change in volume of foot edema of test compound to that of positive control was determined at a dose of 31.6 mg/kg in rat; -24/-58
[15] = test system: Rattus norvegicus; assay: Percent change in volume of foot edema of test compound to that of positive control was determined at a dose of 10 mg/kg in rat; -39/-78
[16] = test system: Rattus norvegicus; assay: Percent change in volume of foot edema of test compound to that of positive control was determined at a dose of 31.6 mg/kg in rat; -70/-84
[17] = test system: Rattus norvegicus; assay: Percent change in volume of foot edema of test compound to that of positive control was determined at a dose of 10 mg/kg in rat; -50/-62
[18] = test system: Rattus norvegicus; assay: Percent change in volume of foot edema of test compound to that of positive control was determined at a dose of 3.16 mg/kg in rat; +22/-62
[19] = test system: Rattus norvegicus; assay: Percent change in volume of foot edema of test compound to that of positive control was determined at a dose of 31.6 mg/kg in rat; […]/-78
[20] = test system: Rattus norvegicus; assay: Percent change in volume of foot edema of test compound to that of positive control was determined at a dose of 10 mg/kg in rat; -25/-44
[21] = test system: Rattus norvegicus; assay: Percent change in volume of foot edema of test compound to that of positive control was determined at a dose of 31.6 mg/kg in rat; -49/-44
[22] = test system: Rattus norvegicus; assay: Percent change in volume of foot edema of test compound to that of positive control was determined at a dose of 10 mg/kg in rat; -48/-68
[23] = test system: Rattus norvegicus; assay: Percent change in volume of foot edema of test compound to that of positive control was determined at a dose of 3.16 mg/kg in rat; -13/-68
[24] = test system: Rattus norvegicus; assay: Percent change in volume of foot edema of test compound to that of positive control was determined at a dose of 31.6 mg/kg in rat; -78/-78
[25] = test system: Rattus norvegicus; assay: Percent change in volume of foot edema of test compound to that of positive control was determined at a dose of 10 mg/kg in rat; -5/-59
[26] = test system: Rattus norvegicus; assay: Percent change in volume of foot edema of test compound to that of positive control was determined at a dose of 31.6 mg/kg in rat; -54/-67
[27] = test system: Rattus norvegicus; assay: Percent change in volume of foot edema of test compound to that of positive control was determined at a dose of 10 mg/kg in rat; -41/-59
[28] = test system: Rattus norvegicus; assay: Percent change in volume of foot edema of test compound to that of positive control was determined at a dose of 31.6 mg/kg in rat; -74/-67
[29] = test system: Rattus norvegicus; assay: Percent change in volume of foot edema of test compound to that of positive control was determined at a dose of 31.6 mg/kg in rat; -29/-47
[30] = test system: Rattus norvegicus; assay: Percent change in volume of foot edema of test compound to that of positive control was determined at a dose of 10 mg/kg in rat; -43/-81
[31] = test system: Rattus norvegicus; assay: Percent change in volume of foot edema of test compound to that of positive control was determined at a dose of 31.6 mg/kg in rat; -73/-65

Compound: O=C(O)C(=O)O.OC(CCN1CCCCC1)COc1ccccc1 (centres undefined)
- PFA [1]: -26

Compound: Cl.Cl.O=[N+]([O-])c1ccc(OCC(O)CCN2CCN(c3ccccc3)CC2)cc1 (centres undefined)
- PFA [2]: -92
- PFA [3]: -28

Compound: Cl.Cl.OC(CCN1CCN(c2ccccn2)CC1)COc1ccc(F)cc1 (centres undefined)
- ED50 [4]: 13.9 mg/kg
- PFA [5]: -67
- PFA [6]: -52
- PFA [7]: -90

Compound: COc1ccc(N2CCN(CCC(O)COc3ccc(F)cc3)CC2)cc1.Cl (centres undefined)
- ED50 [4]: > 178 mg/kg
- PFA [8]: -70
- PFA [9]: -42
- PFA [10]: -91

Compound: Cl.OC(CCN1CCN(c2ccc(F)cc2)CC1)COc1ccc(F)cc1 (centres undefined)
- ED50 [4]: 3.06 mg/kg
- PFA [11]: -72
- PFA [12]: -32
- PFA [13]: -88

Compound: CN1CCN(CCC(O)COc2ccccc2)CC1.O=C(O)/C=C\C(=O)O (centres undefined)
- PFA [14]: -24

Compound: O=C(O)/C=C\C(=O)O.O=C(O)/C=C\C(=O)O.OC(CCN1CCN(c2ccccn2)CC1)COc1ccccc1 (centres undefined)
- PFA [15]: -39
- PFA [16]: -70

Compound: Cc1cc(Cl)ccc1OCC(O)CCN1CCN(c2ccccc2)CC1.Cl.Cl (centres undefined)
- PFA [17]: -50
- PFA [18]: 22
- PFA [19]: -69

Compound: Cl.Cl.OC(CCN1CCN(c2ccccc2)CC1)COc1ccc(Cl)c(Cl)c1 (centres undefined)
- PFA [20]: -25
- PFA [21]: -49

Compound: Cl.Cl.OC(CCN1CCN(c2ccccn2)CC1)COc1ccc(Cl)cc1 (centres undefined)
- ED50 [4]: 10.2 mg/kg
- PFA [22]: -48
- PFA [23]: -13
- PFA [24]: -78

Compound: Cl.Cl.OC(CCN1CCN(c2ccc(Cl)cc2)CC1)COc1ccc(Cl)cc1 (centres undefined)
- PFA [25]: -5
- PFA [26]: -54

Compound: Cc1cc(OCC(O)CCN2CCN(c3ccc(F)cc3)CC2)ccc1Cl.Cl.Cl (centres undefined)
- PFA [27]: -41
- PFA [28]: -74

Compound: OC(CCN1CCC(c2ccccc2)CC1)COc1ccccc1 (centres undefined)
- PFA [29]: -29

Compound: OC(CCN1CCN(c2ccccc2)CC1)COc1ccc(F)cc1 (centres undefined)
- PFA [30]: -43
- PFA [31]: -73

From ChEMBL document CHEMBL1124808, “The synthesis and antiallergy activity of 1-(aryloxy)-4-(4-arylpiperazinyl)-2-butanol derivatives” (1990)
